Experimental data as given in ChEMBL document CHEMBL1146278, “Design and synthesis of substrate-mimic inhibitors of mycothiol-S-conjugate amidase from Mycobacterium tuberculosis” (Bioorg Med Chem Lett, 2007).

Molecular target: T1, Mycothiol S-conjugate amidase (Mycobacterium tuberculosis) (UniProt P9WJN1)
T1 sequence (whole entry): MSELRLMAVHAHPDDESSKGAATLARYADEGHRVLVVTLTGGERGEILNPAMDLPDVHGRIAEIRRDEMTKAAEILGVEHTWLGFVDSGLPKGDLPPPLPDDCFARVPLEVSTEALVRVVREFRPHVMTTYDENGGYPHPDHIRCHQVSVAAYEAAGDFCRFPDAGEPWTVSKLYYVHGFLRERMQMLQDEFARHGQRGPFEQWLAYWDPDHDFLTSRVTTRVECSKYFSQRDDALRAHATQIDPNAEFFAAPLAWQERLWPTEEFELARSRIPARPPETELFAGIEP
Test: Inhibition of Mycobacterium tuberculosis MCA at 50 uM
Outline: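 Recombinant MCA was assayed by fluorescence-detected HPLC, with mycothiol bimane (MSmB) or its cyclohexyl thioglycoside analog as substrate. Inhibitors were screened at 100 and 50 μM, and the reported values are at a final 50 μM. Each value is the mean of two experiments. Below 10% inhibition was scored as no inhibition.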

SMILES	inhibition [%]
CCCSc1cc(C(=O)N[C@H]2[C@@H](O[C@@H]3C[C@](O)(CO)C[C@@H](O)[C@H]3O)O[C@H](CO)[C@@H](O)[C@@H]2O)ccn1	15
CN(C)c1ccc(C(=O)N[C@H]2[C@@H](O[C@@H]3C[C@](O)(CO)C[C@@H](O)[C@H]3O)O[C@H](CO)[C@@H](O)[C@@H]2O)cc1	44
O=C(N[C@H]1[C@@H](O[C@@H]2C[C@](O)(CO)C[C@@H](O)[C@H]2O)O[C@H](CO)[C@@H](O)[C@@H]1O)c1cccnc1Sc1ccc(Cl)cc1	10
O=C(N[C@H]1[C@@H](O[C@@H]2C[C@](O)(CO)C[C@@H](O)[C@H]2O)O[C@H](CO)[C@@H](O)[C@@H]1O)c1ccco1	15
O=C(N[C@H]1[C@@H](O[C@@H]2C[C@](O)(CO)C[C@@H](O)[C@H]2O)O[C@H](CO)[C@@H](O)[C@@H]1O)c1ccc(C(F)(F)F)cc1	16
Cc1onc(-c2c(F)cccc2Cl)c1C(=O)N[C@H]1[C@@H](O[C@@H]2C[C@](O)(CO)C[C@@H](O)[C@H]2O)O[C@H](CO)[C@@H](O)[C@@H]1O	< 10
O=C(N[C@H]1[C@@H](O[C@@H]2C[C@](O)(CO)C[C@@H](O)[C@H]2O)O[C@H](CO)[C@@H](O)[C@@H]1O)c1ccc2ccsc2c1	< 10
CCCc1c(C(=O)N[C@H]2[C@@H](O[C@@H]3C[C@](O)(CO)C[C@@H](O)[C@H]3O)O[C@H](CO)[C@@H](O)[C@@H]2O)cnn1-c1cc(Cl)cc(Cl)c1	26
O=C(N[C@H]1[C@@H](O[C@@H]2C[C@](O)(CO)C[C@@H](O)[C@H]2O)O[C@H](CO)[C@@H](O)[C@@H]1O)C1CC1	13
O=C(N[C@H]1[C@@H](O[C@@H]2C[C@](O)(CO)C[C@@H](O)[C@H]2O)O[C@H](CO)[C@@H](O)[C@@H]1O)c1ccncc1	46
O=C(N[C@H]1[C@@H](O[C@@H]2C[C@](O)(CO)C[C@@H](O)[C@H]2O)O[C@H](CO)[C@@H](O)[C@@H]1O)c1ccc([N+](=O)[O-])cc1	15
O=C(N[C@H]1[C@@H](O[C@@H]2C[C@](O)(CO)C[C@@H](O)[C@H]2O)O[C@H](CO)[C@@H](O)[C@@H]1O)c1cccs1	13
CC(C)S(=O)(=O)c1csc(C(=O)N[C@H]2[C@@H](O[C@@H]3C[C@](O)(CO)C[C@@H](O)[C@H]3O)O[C@H](CO)[C@@H](O)[C@@H]2O)c1Cl	11
O=C(N[C@H]1[C@@H](O[C@@H]2C[C@](O)(CO)C[C@@H](O)[C@H]2O)O[C@H](CO)[C@@H](O)[C@@H]1O)c1ccc2ccccc2c1	13
